Tested on: HCT116 (KRAS(mut)/p53(wt)) cells xenograft
Experiment: In vivo anti-tumour activity, HCT116 xenograft
Design: species or system BALB/c nude mice
Settings: i.p. 10 mg/kg, every 3 d, five times; for body weight changes: BALB/c nude mice; for tumour volume compared with the vehicle group: HCT116 xenograft
In short: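 Six-week-old BALB/c nude mice received 1 × 10^7 HCT116 cells in 200 µL subcutaneously in the right flank. At 80–120 mm3, mice were randomised into four groups of 5. They were dosed i.p. in PBS pH 7.4 (0.2 ml) every 3 days ×5: vehicle or test compound at 1, 10 or 20 mg/kg; a second study used 10 mg/kg with reference inhibitors. Tumour volume was (min² × max)/2, with body weight recorded; mean ± SD.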

SMILES	body weight changes	tumour volume compared with the vehicle group
O=C(CCCCCCC(=O)Nc1ccccc1)NO [SAHA, Vorinostat]	stable trend	smaller than that of the vehicle group
CN1CCN(Cc2ccc(Nc3ncc(Cl)c(Nc4ccccc4S(=O)(=O)N(C)C)n3)cc2)CC1 [TP0903]	stable trend	smaller than that of the vehicle group
